In ChEMBL document CHEMBL3627606, “Development of Novel, CNS Penetrant Positive Allosteric Modulators for the Metabotropic Glutamate Receptor Subtype 1 (mGlu1), Based on an N-(3-Chloro-4-(1,3-dioxoisoindolin-2-yl)phenyl)-3-methylfuran-2-carboxamide Scaffold, That Potentiate Wild Type and Mutant mGlu1 Receptors Found in …” (J Med Chem, 2015):

Experiments:
Homo sapiens = species: Homo sapiens; assay: Selectivity index, ratio of EC50 for human mGlu4 receptor to EC50 for human mGlu1 receptor
[1] = target: Metabotropic glutamate receptor 2 (Homo sapiens) (UniProt Q14416); assay: Positive allosteric modulation of mGlu2 receptor (unknown origin) assessed as potentiation of glutamate-induced response by cell-based assay
Chain of Metabotropic glutamate receptor 2 (Homo sapiens) (Q14416 19-872 limits assumed): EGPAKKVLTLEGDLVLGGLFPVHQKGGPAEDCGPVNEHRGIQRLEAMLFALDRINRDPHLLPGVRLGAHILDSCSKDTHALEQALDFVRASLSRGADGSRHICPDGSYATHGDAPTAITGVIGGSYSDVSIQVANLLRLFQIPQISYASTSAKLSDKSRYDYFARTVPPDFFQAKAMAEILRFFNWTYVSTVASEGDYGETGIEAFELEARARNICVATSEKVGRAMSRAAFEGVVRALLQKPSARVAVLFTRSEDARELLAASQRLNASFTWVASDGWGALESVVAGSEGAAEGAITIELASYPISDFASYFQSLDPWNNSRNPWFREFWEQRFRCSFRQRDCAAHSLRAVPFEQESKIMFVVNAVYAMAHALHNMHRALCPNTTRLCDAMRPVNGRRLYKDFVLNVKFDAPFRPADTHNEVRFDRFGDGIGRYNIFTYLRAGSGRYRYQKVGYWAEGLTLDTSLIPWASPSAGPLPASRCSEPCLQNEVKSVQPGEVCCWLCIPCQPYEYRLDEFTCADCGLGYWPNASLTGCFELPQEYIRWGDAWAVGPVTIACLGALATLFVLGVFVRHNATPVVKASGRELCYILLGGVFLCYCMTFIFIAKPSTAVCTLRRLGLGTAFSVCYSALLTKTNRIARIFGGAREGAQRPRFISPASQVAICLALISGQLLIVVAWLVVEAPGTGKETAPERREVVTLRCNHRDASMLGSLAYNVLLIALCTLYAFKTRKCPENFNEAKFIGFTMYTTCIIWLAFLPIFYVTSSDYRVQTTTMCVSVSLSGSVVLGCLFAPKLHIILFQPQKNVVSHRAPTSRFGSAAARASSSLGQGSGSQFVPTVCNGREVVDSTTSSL
Method in brief: (§1)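 Selectivity counterscreen at the other mGlu subtypes using the standard fold-shift paradigm. Compound was tested at 10 μM against the glutamate concentration-response curve, and the shift of that curve was read.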

[2] = target: Metabotropic glutamate receptor 6 (Homo sapiens) (UniProt O15303); assay: Positive allosteric modulation of mGlu6 receptor (unknown origin) assessed as potentiation of glutamate-induced response by cell-based assay; method in brief: as §1
Chain of Metabotropic glutamate receptor 6 (Homo sapiens) (O15303 whole entry): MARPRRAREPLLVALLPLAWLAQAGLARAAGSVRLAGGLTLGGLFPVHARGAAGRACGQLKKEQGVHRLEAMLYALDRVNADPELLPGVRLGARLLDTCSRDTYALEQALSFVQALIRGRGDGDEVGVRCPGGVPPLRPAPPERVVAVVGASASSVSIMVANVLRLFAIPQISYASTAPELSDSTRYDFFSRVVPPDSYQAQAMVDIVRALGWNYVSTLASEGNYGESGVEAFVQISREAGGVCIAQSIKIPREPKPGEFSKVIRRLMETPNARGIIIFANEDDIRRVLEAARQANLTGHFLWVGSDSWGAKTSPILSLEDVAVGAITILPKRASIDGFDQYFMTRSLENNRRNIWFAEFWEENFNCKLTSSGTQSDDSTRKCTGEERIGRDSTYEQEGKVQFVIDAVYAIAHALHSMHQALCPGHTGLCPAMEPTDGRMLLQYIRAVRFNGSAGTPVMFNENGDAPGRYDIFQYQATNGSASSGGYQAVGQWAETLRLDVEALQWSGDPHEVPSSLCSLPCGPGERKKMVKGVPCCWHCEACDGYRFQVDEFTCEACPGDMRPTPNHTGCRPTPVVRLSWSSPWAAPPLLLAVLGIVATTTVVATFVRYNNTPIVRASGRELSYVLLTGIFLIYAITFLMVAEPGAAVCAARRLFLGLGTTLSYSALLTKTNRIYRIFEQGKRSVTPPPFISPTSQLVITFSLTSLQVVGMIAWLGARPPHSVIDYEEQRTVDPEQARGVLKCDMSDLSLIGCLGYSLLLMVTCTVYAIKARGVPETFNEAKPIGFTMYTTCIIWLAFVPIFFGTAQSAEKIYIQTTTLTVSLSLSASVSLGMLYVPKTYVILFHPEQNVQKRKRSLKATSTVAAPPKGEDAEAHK

[3] = target: Metabotropic glutamate receptor 8 (Homo sapiens) (UniProt O00222); assay: Positive allosteric modulation of mGlu8 receptor (unknown origin) assessed as potentiation of glutamate-induced response by cell-based assay; method in brief: as §1
Chain of Metabotropic glutamate receptor 8 (Homo sapiens) (O00222 whole entry): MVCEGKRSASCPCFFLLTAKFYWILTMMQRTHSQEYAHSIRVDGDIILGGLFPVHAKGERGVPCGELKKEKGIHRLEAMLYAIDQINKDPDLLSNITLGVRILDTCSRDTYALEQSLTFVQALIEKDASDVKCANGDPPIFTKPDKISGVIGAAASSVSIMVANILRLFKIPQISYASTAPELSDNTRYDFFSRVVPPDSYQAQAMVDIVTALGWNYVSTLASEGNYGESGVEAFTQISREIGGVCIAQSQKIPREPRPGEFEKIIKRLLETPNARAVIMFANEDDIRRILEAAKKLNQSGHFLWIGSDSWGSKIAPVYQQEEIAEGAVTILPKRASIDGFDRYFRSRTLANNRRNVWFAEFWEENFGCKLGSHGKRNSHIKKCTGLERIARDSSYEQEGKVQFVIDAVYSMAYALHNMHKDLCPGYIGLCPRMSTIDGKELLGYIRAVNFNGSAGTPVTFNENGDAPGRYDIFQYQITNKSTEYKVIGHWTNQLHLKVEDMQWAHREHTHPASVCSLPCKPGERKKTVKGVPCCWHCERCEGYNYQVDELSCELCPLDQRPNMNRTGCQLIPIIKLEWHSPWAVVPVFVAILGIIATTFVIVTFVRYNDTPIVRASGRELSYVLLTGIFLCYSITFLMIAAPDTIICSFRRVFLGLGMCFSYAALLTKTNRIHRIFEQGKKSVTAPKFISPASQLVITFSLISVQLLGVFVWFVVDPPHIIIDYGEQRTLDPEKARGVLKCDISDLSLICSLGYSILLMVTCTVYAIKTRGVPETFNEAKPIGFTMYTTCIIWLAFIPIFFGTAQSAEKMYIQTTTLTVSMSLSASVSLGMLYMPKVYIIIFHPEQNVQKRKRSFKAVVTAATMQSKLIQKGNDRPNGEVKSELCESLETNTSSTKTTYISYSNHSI

Cytochrome P450 3A4 = Cytochrome P450 3A4 (Homo sapiens, UniProt P08684); assay: Inhibition of CYP3A4 in human liver microsomes by LC-MS/MS analysis; type: ADME
Chain of Cytochrome P450 3A4 (P08684 whole entry): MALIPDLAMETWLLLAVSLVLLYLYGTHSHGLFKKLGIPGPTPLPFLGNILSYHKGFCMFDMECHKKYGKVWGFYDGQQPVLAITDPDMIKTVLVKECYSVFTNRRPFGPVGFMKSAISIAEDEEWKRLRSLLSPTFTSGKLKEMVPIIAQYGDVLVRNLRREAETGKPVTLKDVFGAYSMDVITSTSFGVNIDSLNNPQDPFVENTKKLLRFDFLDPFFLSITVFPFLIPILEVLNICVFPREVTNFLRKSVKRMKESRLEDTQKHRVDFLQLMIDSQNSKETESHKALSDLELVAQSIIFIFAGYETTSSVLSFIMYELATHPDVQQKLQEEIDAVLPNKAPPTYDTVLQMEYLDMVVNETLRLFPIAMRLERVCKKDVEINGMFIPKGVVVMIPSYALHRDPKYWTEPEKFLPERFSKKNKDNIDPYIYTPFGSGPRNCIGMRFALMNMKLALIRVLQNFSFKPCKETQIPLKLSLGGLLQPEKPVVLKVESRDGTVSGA

[4] = test system: Metabotropic glutamate receptor 1 (Homo sapiens), Q13255 [P729T]; assay: Agonist activity at human mGlu1 P729T mutant receptor expressed in HEK293 cells assessed as calcium mobilization at > 1 uM uM by Fluo-4AM dye based fluorescence analysis; type: functional, cell-based
Chain of Metabotropic glutamate receptor 1 (Homo sapiens), Q13255 [P729T] (Q13255 whole entry P729T): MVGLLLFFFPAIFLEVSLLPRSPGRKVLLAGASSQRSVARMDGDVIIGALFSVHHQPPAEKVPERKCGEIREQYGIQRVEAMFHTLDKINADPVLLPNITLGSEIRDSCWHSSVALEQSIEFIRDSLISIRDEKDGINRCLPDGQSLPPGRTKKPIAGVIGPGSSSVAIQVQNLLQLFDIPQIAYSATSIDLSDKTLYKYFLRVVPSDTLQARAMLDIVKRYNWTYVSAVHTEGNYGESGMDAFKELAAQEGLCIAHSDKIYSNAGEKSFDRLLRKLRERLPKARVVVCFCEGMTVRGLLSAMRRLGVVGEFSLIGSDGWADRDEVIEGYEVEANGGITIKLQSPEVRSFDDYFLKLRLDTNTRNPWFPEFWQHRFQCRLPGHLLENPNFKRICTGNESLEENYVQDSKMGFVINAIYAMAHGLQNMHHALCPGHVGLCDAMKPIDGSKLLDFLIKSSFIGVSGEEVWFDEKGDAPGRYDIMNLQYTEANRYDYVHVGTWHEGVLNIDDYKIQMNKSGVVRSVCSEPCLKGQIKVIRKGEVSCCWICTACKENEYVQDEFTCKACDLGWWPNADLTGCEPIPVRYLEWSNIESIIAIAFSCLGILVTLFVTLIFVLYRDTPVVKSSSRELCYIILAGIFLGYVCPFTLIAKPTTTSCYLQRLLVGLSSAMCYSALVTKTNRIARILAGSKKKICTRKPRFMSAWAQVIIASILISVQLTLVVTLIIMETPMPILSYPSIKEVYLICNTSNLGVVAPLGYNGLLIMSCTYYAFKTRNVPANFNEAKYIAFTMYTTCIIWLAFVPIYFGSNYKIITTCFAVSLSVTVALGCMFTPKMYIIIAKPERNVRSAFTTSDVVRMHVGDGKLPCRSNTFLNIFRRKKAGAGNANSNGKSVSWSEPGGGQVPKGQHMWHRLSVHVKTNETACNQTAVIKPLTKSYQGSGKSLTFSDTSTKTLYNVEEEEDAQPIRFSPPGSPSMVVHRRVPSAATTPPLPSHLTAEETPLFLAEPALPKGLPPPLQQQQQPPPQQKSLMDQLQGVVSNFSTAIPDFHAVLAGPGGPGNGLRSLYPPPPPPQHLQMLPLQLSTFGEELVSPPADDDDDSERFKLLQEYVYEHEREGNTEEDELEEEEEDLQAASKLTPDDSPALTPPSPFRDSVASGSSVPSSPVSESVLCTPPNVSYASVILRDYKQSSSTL

[5] = test system: Metabotropic glutamate receptor 1 (Homo sapiens), Q13255 [A683E]; assay: Agonist activity at human mGlu1 A683E mutant receptor expressed in HEK293 cells assessed as calcium mobilization at > 1 uM uM by Fluo-4AM dye based fluorescence analysis; type: functional, cell-based
Chain of Metabotropic glutamate receptor 1 (Homo sapiens), Q13255 [A683E] (Q13255 whole entry A683E): as the sequence (Q13255 whole entry P729T) above, with A683E, T729P counted along it

[6] = Half life in Sprague-Dawley rat at 0.2 mg/kg, iv by LC-MS/MS analysis; conditions: in vivo
[7] = Plasma clearance in Sprague-Dawley rat at 0.2 mg/kg, iv by LC-MS/MS analysis
[8] = Mean residence time in Sprague-Dawley rat at 0.2 mg/kg, iv by LC-MS/MS analysis; conditions: in vivo
[9] = Ratio of drug level in brain to plasma of Sprague-Dawley rat at 0.2 mg/kg, iv after 0.25 hrs by LC-MS/MS analysis; conditions: read-out: BPR

SMILES: Cc1ccoc1C(=O)Nc1ccc(N2C(=O)c3cccc(F)c3C2=O)c(Cl)c1
- Ratio EC50 (Homo sapiens): 34.9
- fold change (FC) [1]: < 2
- fold change (FC) [2]: 6.7
- fold change (FC) [3]: < 2
- IC50 (Cytochrome P450 3A4): > 30 µM
- Activity [4]: 40%
- Activity [5]: 40%
- half-life [6]: 53.6 min
- clearance [7]: 13.3 mL/min/kg
- MRT [8]: 64.1 min
- Kp at 0.25 h [9]: 1.02
